# CSC inhib = blocks cancer stem cells. cancer stem cell-like cells viability, luminescence. inhibition, % at 7.5 µM. actives 1.1% (n = 300,000). AID 2717; in the data active = inhibition above about 75%; tested in HMLE shEcad cells
# Lmaj promast = inhibitors of Leishmania major promastigote growth. actives 9% (n = 200,000). inhibition, % at 10 µM. Leishmania major promastigotes, resazurin fluorescence viability. AID 1063; in the data active = inhibition above about 50%;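 also: promastigotes grown with compound for 44 hours at 28 °C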
# T cruzi repl = T. cruzi replication inhibition; T. cruzi beta-gal in NIH3T3, luminescence, 90 h; inhibition, % (no concentration beside the values); actives 1.4% (n = 300,000); AID 1885;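 active = mean inhibition across valid replicates above about 55%, limit read from the data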;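 also: signal also drops with host cell toxicity which is not excluded here; 0% = plate median of DMSO wells and 100% = zero luminescence signal; higher percent means less beta-gal luminescence so fewer parasites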
#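 System: Mouse NIH/3T3 fibroblasts infected with β-gal-expressing T. cruzi Tulahuen C4 | Quantity: NIH/3T3 cells, 5,000 per well | Reagent: 5000 reporter trypomastigotes per well | Dosing: Compound pinned at 50 nL/well, DMSO | Schedule: 3 h host attachment, then at least 90 h co-culture | Detection: GalScreen luminescence, 60 min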
# Beta cell apopt = blocks beta cell apoptosis | actives 0.8% (n = 300,000) | INS-1E cytokine-induced death, ATP luminescence, 48 h; percent of positive-control rescue, neutral wells zero | protection from apoptosis, % (test concentration not listed);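 active = Every replicate reaches about 75%, or at least half do and their mean reaches it too, limit read from the data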;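 also: 0% = cytokine-treated negative control wells and 100% = positive control rescue; higher means more ATP so stronger rescue from cytokine killing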
# Mdm2 MdmX PPI = disrupts the human Mdm2-MdmX interaction. O15151+Q00987. SaOS-2 split-luciferase Mdm2/MdmX complementation, luminescence. inhibition, % at 8 µM. AID 485346. actives 3% (n = 330,000);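 active = inhibition of at least 50% at 8 µM in the primary screen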
# Target sequence (O15151 whole entry, looked up): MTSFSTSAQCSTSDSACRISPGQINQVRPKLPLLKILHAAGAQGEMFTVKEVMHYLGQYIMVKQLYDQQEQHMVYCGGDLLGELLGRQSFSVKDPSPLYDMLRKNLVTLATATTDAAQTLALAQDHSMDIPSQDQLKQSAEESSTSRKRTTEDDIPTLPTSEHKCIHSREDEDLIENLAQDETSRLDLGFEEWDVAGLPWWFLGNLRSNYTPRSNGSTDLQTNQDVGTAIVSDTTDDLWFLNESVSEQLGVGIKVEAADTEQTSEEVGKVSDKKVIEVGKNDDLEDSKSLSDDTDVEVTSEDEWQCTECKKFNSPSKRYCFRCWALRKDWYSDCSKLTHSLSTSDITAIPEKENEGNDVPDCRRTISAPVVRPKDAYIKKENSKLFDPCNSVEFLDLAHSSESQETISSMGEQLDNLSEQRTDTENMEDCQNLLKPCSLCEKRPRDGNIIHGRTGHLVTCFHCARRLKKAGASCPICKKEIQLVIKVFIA
# Target sequence (Q00987 whole entry, looked up): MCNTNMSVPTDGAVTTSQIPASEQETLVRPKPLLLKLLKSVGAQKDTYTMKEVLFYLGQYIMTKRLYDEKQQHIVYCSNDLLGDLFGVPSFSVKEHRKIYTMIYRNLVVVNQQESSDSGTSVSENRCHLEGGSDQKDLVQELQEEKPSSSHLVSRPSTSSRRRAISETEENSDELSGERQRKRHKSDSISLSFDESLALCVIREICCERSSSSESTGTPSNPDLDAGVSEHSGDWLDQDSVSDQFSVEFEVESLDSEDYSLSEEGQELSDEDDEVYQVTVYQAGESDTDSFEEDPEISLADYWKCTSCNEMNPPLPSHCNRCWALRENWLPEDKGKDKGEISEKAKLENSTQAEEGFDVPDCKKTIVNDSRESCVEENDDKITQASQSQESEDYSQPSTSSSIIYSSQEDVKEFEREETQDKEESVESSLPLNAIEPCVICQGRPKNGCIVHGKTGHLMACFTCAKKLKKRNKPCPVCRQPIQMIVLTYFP
# SKKanGAS inh = inhibitors of SKKanGAS S. pyogenes growth in kanamycin (SK-promoter or general growth effect). BacTiter-Glo, 6 h. inhibition, % at 7.5 µM. actives 1.3% (n = 300,000);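 active = mean replicate score, as percent of positive control median, at least 50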;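 also: strain carries kanamycin resistance gene driven by streptokinase promoter and grows in 40 µg/ml kanamycin; loss of luminescence reflects streptokinase promoter inhibition or plain growth inhibition; 0% = median of DMSO wells and 100% = positive control at its reference dose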
# * hit, by the source's call; ? = inconclusive; · = no result given. A selection: hits, their analogues and other compounds. The true share with any hit is near 9.4%.
SMILES,CSC inhib,Lmaj promast,T cruzi repl,Beta cell apopt,Mdm2 MdmX PPI,SKKanGAS inh
COc1ccc(C)cc1Nc1nc(C)nc2sc(C)cc12,47,·,-1,1,21,5
CCOc1ccc2nc(NC(=O)CN3CCC(n4nnc5cc(C(F)(F)F)ccc54)CC3)sc2c1,-16,16,30,4,17,52*
Cn1c(C(=O)OC(C(=O)NC2CCCCC2)c2cccnc2)cc2sccc21 (stereo unspecified),8,97*,39,-1,-7,-6
Cc1ccc(/C=N/NC(=O)c2nnn(-c3nonc3N)c2C(C)C)s1,-6,·,-10,-6,11,0
COC(=O)c1sc2ccccc2c1NC(=O)c1ccc(S(=O)(=O)N2CC(C)CC(C)C2)cc1 (stereo unspecified),·,-2,-5,2,40,27
CC1CC(OCC(O)CN2CCOCC2)CC(C)(C)C1 (stereo unspecified),1,77*,10,-4,-4,1
COc1cc2c(c(OC)c1OC)CCc1cnoc1-2,0,·,-6,-9,15,14
CC1=Nc2ccccc2/C1=C/c1sc(=O)n(CC(=O)N2CCCC2)c1O,-3,4,9,2,4,-11
CCN(CC)C(=O)c1[nH]cnc1C(=O)Nc1ccccc1,-41,·,·,-2,22,·
CCOC(=O)c1c(NC(=O)C2=COCCO2)sc2c1CCN(C(=O)OC)C2,-4,·,20,·,11,2
COc1ccc(-c2nn(-c3ccccc3)cc2/C=C/C(=O)OCC(=O)Nc2ccc(C#N)cc2)cc1,17,92*,34,7,25,6
O=C(Nc1ccc(Cl)c(Cl)c1)O/N=C/c1ccncc1,75*,17,-2,17,11,56*
S=C(NC1CCCCC1)N1CCn2cccc2C1c1cccnc1 (stereo unspecified),-13,98*,55*,-3,26,-6
COC(=O)c1cc(C(=O)Nc2nc3ccccc3[nH]2)cc([N+](=O)[O-])c1,-11,·,25,10,-6,63*
COc1cc(NC(=O)COc2ccc(Cl)cc2)ccc1NC(=O)C(C)C,-6,·,23,-2,2,6
O=C(NCCc1c[nH]c2ccccc12)C(=O)c1c[nH]c2ccccc12,112*,·,19,·,33,0
CN(c1ncc(C(F)(F)F)cc1Cl)N1C(=O)c2cccc([N+](=O)[O-])c2C1=O,-4,-5,-10,-8,2,-3
Nc1ccc2c(c1)C(=O)c1ccccc1-2,-7,·,19,5,32,-13
Cn1c(=O)c2nnn(/N=C(\c3ccccc3)C3CC3)c2n(C)c1=O,-8,76*,5,2,5,-8
CC(C)[C@@H](C(=O)N[C@@H](C(=O)O)c1ccccc1)N1C(=O)N2CCc3c([nH]c4ccccc34)[C@@]2(C)C1=O,-7,·,15,-6,10,-1
Cc1sc2ncnc(N/N=C/c3ccccc3O)c2c1C,105*,100*,32,85*,·,94*
CCOc1ccc(NC(=O)CCSc2nc3c(c(CC)c2C#N)C(=O)CC(C)(C)C3)cc1,28,18,55*,-6,9,7
CC(Oc1ccc(Cl)cc1)C(=O)NNC(=S)NC(=O)c1ccco1 (stereo unspecified),7,9,-23,16,40,92*
O=C(/C=C/c1ccc2c(c1)OCO2)Nc1nc(-c2ccccc2)cs1,99*,7,14,·,24,38
CCCC(C(=O)NC1CCCC1)N(C(=O)Cn1nnc(-c2ccc(C)o2)n1)c1ccccc1OC (stereo unspecified),·,77*,22,2,-16,-9
SMILES,CSC inhib,Lmaj promast,T cruzi repl,Beta cell apopt,Mdm2 MdmX PPI,SKKanGAS inh
COc1ccc(-c2nc(-c3ccc(C(=O)O)cc3)no2)cc1,0,·,-20,0,-212,4
CCOC(=O)Cn1c(=O)oc2cc(S(=O)(=O)N(C)Cc3ccccc3)ccc21,-5,·,-7,-4,6,-4
CC(C)(C)n1nnnc1C(c1cccnc1)N1CCN(c2cccc(C(F)(F)F)c2)CC1 (stereo unspecified),-15,95*,49,0,28,2
COCc1nnc(NC(=O)c2ccc(S(=O)(=O)N(C)C3CCCCC3)cc2)o1,-10,-8,-14,1,-4,62*
N#Cc1c(N2CCCCC2)nc(N)c2c(N)nc3c(c12)CC(c1ccccc1)O3 (stereo unspecified),16,40,16,·,12,20
COc1ccc(-n2cc(CNCCc3cnc[nH]3)c(-c3cccc(F)c3)n2)cc1,-19,100*,38,-7,-11,5
Nc1ccc(N2CCCCCC2)cc1,·,100*,·,69,26,·
Cc1cc2c(cc1C)C(c1cccc([N+](=O)[O-])c1)CC(=O)N2 (stereo unspecified),20,53*,-11,3,8,4
O=S(=O)(Cc1cc(NCc2ccccc2)nc(-c2ccccn2)n1)c1ccccc1,10,21,27,·,12,56*
CCOc1cc(C)c(C(C)C)cc1S(=O)(=O)N1CC(C)OC(C)C1 (stereo unspecified),5,7,11,-3,3,6
CCCS(=O)(=O)Nc1ccc(N2CCCCC2)c(S(=O)(=O)Nc2ccccc2OC)c1,·,·,·,·,17,·
Cc1ccc(NC(=O)c2cc3ccccc3o2)cc1S(=O)(=O)N(C)C,·,3,·,·,·,·
Cc1cc(=O)[nH]c(SCC(=O)/C=C2\N(C)c3ccccc3C2(C)C)n1,-8,3,15,117*,-7,-8
Cc1ccc(C(=O)Nn2cnnc2)cc1S(=O)(=O)N1CCOCC1,-4,·,-8,-9,-21,-4
NC(=O)CC(NC(=O)Cc1cccc2ccccc12)c1ccc(NC2CCCCCCC2)c([N+](=O)[O-])c1 (stereo unspecified),?,·,-9,-2,27,20
O=C(NC(=S)NNC(=O)c1cccs1)c1ccccc1,3,·,-5,9,26,86*
COC(=O)c1cccc(Nc2nc(-c3ccncc3)nc3ccccc23)c1,17,·,26,9,34,-9
CCOC(=O)C(=O)c1cn(C2OCC(OC(C)=O)C(OC(C)=O)C2OC(C)=O)c2ccccc12 (stereo unspecified),-13,-11,-5,-2,-16,-5
Cc1ccc(O)c(-c2cc3ccccc3[nH]2)c1,44,59*,50,3,8,7
Clc1ccc(CNC2CCCC2)cc1,·,37,-18,·,18,-1
CCCCC(CC)C(=O)Nc1ncc([N+](=O)[O-])s1 (stereo unspecified),24,59*,81*,22,38,-8
CC(=C1C(=O)c2ccccc2C1=O)N1CCN(Cc2ccccc2)CC1,1,-3,7,-14,15,1
COc1cccc(CN2CCN(c3cccc(C(F)(F)F)c3)CC2)c1OC,0,12,-9,-4,7,-2
C=CCn1c(COc2ccccc2)nnc1SCC(=O)N/N=C/c1cc(Cl)ccc1O,21,-10,-8,-10,24,63*
COc1ccc(S(=O)(=O)Nc2ccc(F)c(F)c2)cc1C(=O)N1CCOCC1,28,·,3,7,21,7

# Bioassay records as filed in PubChem BioAssay.
